Consider 11 compounds from ChEMBL document CHEMBL3351523 (Bioorg Med Chem, 2014).

A short description of series [1]: Cytotoxicity against mock-infected human MT4 cells after 96 hrs by MTT assay. It is filed as cell-based. The gist of the method: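 Exponentially growing MT-4 cells were seeded at 1 × 10^5 cells/mL in RPMI-1640 with 10% FBS and held at 37 °C, 5% CO2 with serial compound dilutions. Viability was read by MTT after 96 h. CC50 from linear regression against untreated controls.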

The subject of series [2] is Human immunodeficiency virus 1. As to the kind of experiment: Antiviral activity against HIV1 infected in human MT4 cells assessed as inhibition of virus-induced cytopathogenicity after 4 days by MTT assay. It is filed as functional, organism-based. Particulars: Human immunodeficiency virus 1, MT4, 96 h. The essentials: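 MT-4 cells (1 × 10^4/well in RPMI) were infected acutely with HIV-1 IIIB, 100 CCID50 (m.o.i. 0.01), with serial dilutions from 100 µM, 1:5. After 4 days at 37 °C, protection from virus-induced cytopathogenicity was read by MTT. EC50 came from linear regression against untreated controls.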

A short description of series [3]: Cytotoxicity against mock-infected MDBK cells after 48 to 96 hrs by MTT assay. It counts as cell-based, Bos taurus. The note with it: cattle. The essentials:
(§1)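 Mock-infected MDBK (6 × 10^5 cells/mL; MEM-E, 10% horse serum, 1 mM pyruvate) or BHK (1 × 10^6 cells/mL; MEM-E, 10% FBS) cells were incubated at 37 °C, 5% CO2 with serial dilutions from 100 µM, 1:5. Viability by MTT after 48–96 h. CC50 from linear regression against untreated controls.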
In general terms: Formazan colour is commonly taken as a measure of viable cells.

Series [4] deals with Bovine viral diarrhea virus 1. As to the kind of experiment: Antiviral activity against Bovine viral diarrhea virus infected in MDBK cells assessed as inhibition of virus-induced cytopathogenicity after 3 to 4 days by MTT assay. It is filed as functional, organism-based. Particulars: Bovine viral diarrhea virus isolates and strains. On the technique in general: Protection from cytopathic effect is a common read-out in antiviral testing.

The nature of series [5]: Cytotoxicity against mock-infected BHK21 cells after 48 to 96 hrs by MTT assay. It counts as functional. Particulars: Mesocricetus auratus, BHK-21. The essentials: as §1
A further series relates to Yellow fever virus. Description: Antiviral activity against Yellow fever virus infected in BHK21 cells assessed as inhibition of virus-induced cytopathogenicity after 3 to 4 days by MTT assay. It counts as functional, organism-based. The note with it: BHK-21.
The next series relates to Reovirus sp. As to the kind of experiment: Antiviral activity against Reovirus type-1 infected in BHK21 cells assessed as inhibition of virus-induced cytopathogenicity after 3 to 4 days by MTT assay. It is filed as functional, organism-based. The note with it: BHK-21.
Series [6] is described as follows: Cytotoxicity against mock-infected african green monkey Vero 76 cells after 48 to 96 hrs by MTT assay. It is filed as cell-based. The note with it: chlorocebus sabaeus, mock-infected Vero 76 cells.
The subject of the next series is Poliovirus 1. Description: Antiviral activity against Poliovirus type 1 Sabin strain infected in african green monkey Vero 76 cells assessed as reduction in plaque number after 2 days by plaque reduction assay. It counts as functional, organism-based. Particulars: Enterovirus C, 48 h. A general note: Plaques are areas of infected cells; plaque reduction assays count them against a control.

For series [7], the system named is Vesicular stomatitis virus. Description: Antiviral activity against Vesicular stomatitis virus infected in african green monkey Vero 76 cells assessed as reduction in plaque number after 2 days by plaque reduction assay. It is filed as functional, organism-based. The note with it: 48 h.
Another series has as its system Human alphaherpesvirus 1. As to the kind of experiment: Antiviral activity against HSV1 infected in african green monkey Vero 76 cells assessed as reduction in plaque number after 3 days by plaque reduction assay. It counts as functional, organism-based. Particulars: Human alphaherpesvirus 1, Vero, 72 h.

A word on the CC50: it is the concentration at which the toxic effect on the cells reaches its halfway point. What is called EC50 is the concentration at which the effect is half-maximal. In series [1], `ClC1(Cl)C2CCOC21n1cnc2ccccc21` (stereo unspecified) came in with a CC50 at 96 h of 33 µM. Also, the 50% effective concentration (EC50) in [2] was more than 100 µM.
The compound `c1ccc2[nH]c(C3CCCCO3)nc2c1` (stereo unspecified) returned a cytotoxic concentration (CC50) at 96 h in series [1] of more than 100 µM. In addition, the EC50 (in series [2]; in series [4]; with Yellow fever virus; in the series with Reovirus sp.; in the series with Poliovirus 1; in [7]) was more than 100 µM each time. Besides, the EC50 in the series on Human alphaherpesvirus 1 is more than 100 µM. Also, the CC50 in series [3], in [5] and in series [6] was more than 100 µM in each case.
In [1], `c1ccc2c(c1)ncn2C1CCCCO1` (stereo unspecified) returned a CC50 at 96 h of more than 100 µM. In addition, the EC50 (in [2]; in series [4]; in the series on Yellow fever virus) was more than 100 µM in each case. The half-maximal cytotoxic concentration (CC50) in series [3] and in [5] was more than 100 µM in each case.
For `Clc1cc2ncn(C3CCCO3)c2cc1Cl` (stereo unspecified), in [1], the CC50 at 96 h is more than 100 µM. In addition, the EC50 (in [2]; in series [4]; in the series with Yellow fever virus; in the series with Reovirus sp.) was more than 100 µM throughout. For the same compound, the CC50 in series [3] and in series [5] was more than 100 µM in each case.
Consider `CC1(c2nc3ccccc3[nH]2)CCC(C(N)=O)C(C)(C)O1` (stereo unspecified), for which the CC50 at 96 h in series [1] is more than 100 µM. Further, the EC50 (in [2]; in [4]; in the series with Yellow fever virus; with Reovirus sp.; with Poliovirus 1; in [7]) was more than 100 µM each time. In addition, the EC50 with Human alphaherpesvirus 1 is more than 100 µM. The CC50 in [3], in [5] and in series [6] was more than 100 µM each time.
As to `CC1(c2nc3ccccc3[nH]2)CCC(C#N)C(C)(C)O1` (stereo unspecified), the CC50 at 96 h in series [1] is more than 100 µM. The EC50 (in series [2]; in series [4]; in the series on Yellow fever virus; in the series with Reovirus sp.; in the series on Poliovirus 1; in series [7]) was more than 100 µM each time. Besides, the EC50 in the series with Human alphaherpesvirus 1 is more than 100 µM. Moreover, the CC50 in series [3], in series [5] and in [6] was more than 100 µM each time.
With `Clc1cc2nc(C3CCCO3)[nH]c2cc1Cl` (stereo unspecified), the CC50 in [3] and in [5] was more than 100 µM each time. Besides, the EC50 (in [4]; with Yellow fever virus) was more than 100 µM in each case.
In turn, `Clc1cc2nc(C3CCCCO3)[nH]c2cc1Cl` (stereo unspecified) registered a CC50 at 96 h in series [1] of 6 µM. Moreover, the EC50 in series [2] is more than 100 µM; in series [4], more than 100 µM; in the series on Yellow fever virus, more than 100 µM; in the series with Reovirus sp., more than 100 µM; with Poliovirus 1 it was 60 µM; in [7], more than 100 µM. In the series on Human alphaherpesvirus 1, the EC50 was more than 100 µM. For the same compound, the cytotoxic concentration (CC50) in series [3], in series [5] and in series [6] was more than 100 µM in each case.
In series [1], `FC(F)(F)c1ccc2[nH]c(C3CCCCO3)nc2c1` (stereo unspecified) yielded a CC50 at 96 h of 97 µM. Further, the EC50 (in series [2]; in [4]; in the series on Yellow fever virus; in the series with Reovirus sp.; with Poliovirus 1; in series [7]) was more than 100 µM in each case. In addition, the EC50 in the series on Human alphaherpesvirus 1 was more than 100 µM. The CC50 in [3], in series [5] and in series [6] was more than 100 µM each time.
The compound `Clc1ccc2[nH]c(C3CCCCO3)nc2c1` (stereo unspecified) displayed a CC50 at 96 h in series [1] of more than 100 µM. The concentration for a half-maximal effect (EC50) in series [2] is more than 100 µM; in series [4], more than 100 µM; in the series with Yellow fever virus, more than 100 µM; with Reovirus sp., more than 100 µM; with Poliovirus 1 it was 20 µM; in [7], more than 100 µM. Besides, in the series on Human alphaherpesvirus 1, the concentration giving a half-maximal response (EC50) was more than 100 µM. Besides, the CC50 in [3], in [5] and in series [6] was more than 100 µM in each case.
`O=C1Nc2ccc(Cl)cc2[C@@](C#CC2CC2)(C(F)(F)F)O1` [EFAVIRENZ]: half-maximal cytotoxicity in series [1] (CC50 at 96 h) was put at 38 µM.
